According to publication PMC3668529 (FEBS Open Bio, 2013):
Where two headings read alike, the source gives them in different places.

How the values were obtained:
rCPT-2 [1] = molecular target: T1, rCPT-2 (Rattus norvegicus, UniProt P18886); assay: Isothermal titration calorimetry; assay type: binding
T1 sequence (P18886 26-658): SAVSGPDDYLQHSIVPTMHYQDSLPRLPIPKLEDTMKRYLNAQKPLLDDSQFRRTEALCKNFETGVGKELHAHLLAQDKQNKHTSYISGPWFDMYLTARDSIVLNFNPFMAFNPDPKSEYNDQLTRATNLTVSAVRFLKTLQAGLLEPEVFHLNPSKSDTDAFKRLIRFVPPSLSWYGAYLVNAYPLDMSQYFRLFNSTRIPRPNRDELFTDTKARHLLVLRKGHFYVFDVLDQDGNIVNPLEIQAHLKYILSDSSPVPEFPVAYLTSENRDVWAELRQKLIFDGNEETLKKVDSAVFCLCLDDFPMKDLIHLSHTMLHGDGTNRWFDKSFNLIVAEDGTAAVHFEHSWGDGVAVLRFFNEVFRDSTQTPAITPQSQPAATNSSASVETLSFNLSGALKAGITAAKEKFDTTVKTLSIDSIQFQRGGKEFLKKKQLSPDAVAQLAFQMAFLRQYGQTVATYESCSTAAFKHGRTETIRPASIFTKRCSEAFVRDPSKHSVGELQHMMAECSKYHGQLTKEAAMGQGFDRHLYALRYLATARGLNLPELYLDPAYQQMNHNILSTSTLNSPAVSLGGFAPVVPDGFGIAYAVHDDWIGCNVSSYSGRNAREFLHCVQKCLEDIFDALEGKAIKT
Procedure, shortened: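 Inhibitor (100–300 μM, from 10 mM DMSO stock, in identical buffer) was injected in 10 μL steps. ΔH0, K and n came from a 1:1 fit, with ΔG0 and ΔS0 calculated. ΔCp0 came from runs at several temperatures. Proton transfer was tested with HEPES, Bicine or Tris buffers at pH 8 and 10 °C, fitting ΔHobs against buffer ionization enthalpy by linear regression.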

rCPT-2 [2] = molecular target: T1, rCPT-2; assay: Binding site by X-ray crystallography and manual docking; settings: crystal structures and docking models
Procedure, shortened: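 Crystals were cryo-protected or oil-exchanged, flash frozen, and data collected at 100 K. Ligands were placed by manual modelling into the structure, then energy-minimised with protein atoms constrained.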

rCPT-2 [3] = molecular target: T1, rCPT-2; assay: Differential scanning calorimetry; assay type: binding
Procedure, shortened: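 Thermal unfolding was run by DSC at a scan rate of 30 °C/h. The reference cell held buffer, with a buffer–buffer blank as baseline. Transition midpoints were read from the curves.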

[4] = ITC demicellization of β-OG with and without co-dissolved inhibitor; assay type: physicochemical; settings: for CMC / TΔSmic0 / ΔGmic0 / ΔHmic0: absence of rCPT-2
Procedure, shortened: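 Syringe held 300 mM β-OG with 1% or 7.5% (v/v) DMSO, with or without 0.75 mM inhibitor, in 25 mM Tris/HCl pH 8, 150 mM NaCl, 2 mM TCEP, degassed 10 min. Injected stepwise into buffer. Initial constant heats gave ΔHdemic0 (ΔHmic0 of opposite sign). Curves simulated with a cooperative association model. CMC taken as midpoint, ΔGmic0 = RT lnCMC, ΔCp0 from linear fits of ΔHmic0 versus temperature.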

rCPT-2 [5] = molecular target: T1, rCPT-2; assay: rCPT-2 activity assay, spectrophotometric with DTNB; assay type: biochemical; settings: diluted lysate, 30 °C, reverse reaction, no additional β-OG
Procedure, shortened: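 The reverse reaction was run at 30 °C with crude Pichia pastoris lysate (30 nM enzyme) in 25 mM Tris–HCl pH 7.4, 120 mM KCl and 1 mM EDTA, without added β-OG. Substrates were 500 μM carnitine and 80 μM palmitoyl-CoA. Released CoA-SH was detected with DTNB by absorbance at 410 nm (ε 13,600 M−1 cm−1). Inhibitors were titrated from 10 mM DMSO stocks.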

rCPT-2 [6] = molecular target: T1, rCPT-2; settings: octanoyl-CoA as substrate, competitive; cited from earlier work
[7] = cited from earlier work

Molecule: CCCCCCCCCCCCCCNC(=O)N[C@H](CC(=O)[O-])C[N+](C)(C)C [Inhibitor 4, reference compound]
- Kd (rCPT-2 [1]; ITC, 10 °C, 25 mM Tris/HCl pH 8, 1% β-OG, 1% DMSO): 10.5 ± 3.3 µM
- TΔS^0 (rCPT-2 [1]; ITC, 10 °C, Tris/HCl pH 8): -3.3 ± 0.5 kcal/mol
- ΔG^0 (rCPT-2 [1]; ITC, 10 °C, Tris/HCl pH 8): -6.5 ± 0.3 kcal/mol
- ΔH^0 (rCPT-2 [1]; ITC, 10 °C, Tris/HCl pH 8): -9.8 ± 0.7 kcal/mol
- Kd (rCPT-2 [1]; ITC, 37 °C, Tris/HCl pH 8): 20 µM
- TΔS^0 (rCPT-2 [1]; ITC, 37 °C, Tris/HCl pH 8): -3.7 kcal/mol
- ΔG^0 (rCPT-2 [1]; ITC, 37 °C, Tris/HCl pH 8): -5.9 kcal/mol
- ΔH^0 (rCPT-2 [1]; ITC, 37 °C, Tris/HCl pH 8): -9.5 kcal/mol
- sign of the reaction enthalpy (rCPT-2 [1]; Tris/HCl pH 8): exothermic
- molar heat capacity change ΔCp0 of binding (rCPT-2 [1]; Tris/HCl pH 8, temperature dependence of ΔH^0): 11 cal/mol K
- Kd (rCPT-2 [1]; read-out: dissociation constants determined by ITC): 20 µM
- rCPT-2 (binding site) (rCPT-2 [2]): Acylcarnitine site
- midpoint of the thermal unfolding transition of rCPT-2 (rCPT-2 [3]; 14 μM rCPT-2, 100 μM inhibitor): 49.8 °C
- total unfolding enthalpy of rCPT-2 (rCPT-2 [3]; interval 30–55 °C, protein in excess of inhibitor): 1270 kcal/mol
- stability increase of rCPT-2 (rCPT-2 [3]; with versus without inhibitor): ~3 °C
- effect on the CMC of β-OG ([4]; 7.5% (v/v) DMSO, compared to β-OG alone): slightly increase
- CMC ([4]; 14 °C): 35.1 mM
- TΔSmic0 ([4]; 14 °C): 3.26 kcal/mol
- ΔGmic0 ([4]; 14 °C): -1.90 kcal/mol
- CMC ([4]; 25 °C): 31.3 mM
- TΔSmic0 ([4]; 25 °C): 2.92 kcal/mol
- ΔGmic0 ([4]; 25 °C): -2.04 kcal/mol
- ΔHmic0 ([4]; 25 °C): 0.88 kcal/mol
- CMC ([4]; 30 °C): 31.0 mM
- TΔSmic0 ([4]; 30 °C): 2.66 kcal/mol
- ΔGmic0 ([4]; 30 °C): -2.08 kcal/mol
- ΔHmic0 ([4]; 30 °C): 0.57 kcal/mol
- CMC ([4]; 45 °C): 31.0 mM
- TΔSmic0 ([4]; 45 °C): 1.74 kcal/mol
- ΔGmic0 ([4]; 45 °C): -2.19 kcal/mol
- ΔHmic0 ([4]; 45 °C): -0.45 kcal/mol
- IC50 (rCPT-2 [5]): 0.38 µM

Molecule: CCCCCCCCO[C@@H]1O[C@H](CO)[C@@H](O)[C@H](O)[C@H]1O [β-OG, β-octyl glucoside]
- Ki (rCPT-2 [6]): 15000 µM
- CMC ([4]; 14 °C): 32.8 mM
- TΔSmic0 ([4]; 14 °C): 3.27 kcal/mol
- ΔGmic0 ([4]; 14 °C): -1.94 kcal/mol
- ΔHmic0 ([4]; 14 °C): 1.33 kcal/mol
- CMC ([4]; 30 °C): 27.8 mM
- TΔSmic0 ([4]; 30 °C): 2.75 kcal/mol
- ΔGmic0 ([4]; 30 °C): -2.15 kcal/mol
- ΔHmic0 ([4]; 30 °C): 0.60 kcal/mol
- CMC ([4]; 37 °C): 28.6 mM
- TΔSmic0 ([4]; 37 °C): 2.34 kcal/mol
- ΔGmic0 ([4]; 37 °C): -2.18 kcal/mol
- ΔHmic0 ([4]; 37 °C): 0.16 kcal/mol
- ΔHmic0 ([4]; 45 °C): -0.54 kcal/mol
- molar heat capacity change of micelle formation ΔCp0 ([4]; slopes of ΔHmic0 versus temperature, with and without inhibitors): −60 to −90 cal/mol K

Molecule: cinnamycin
- binding constants of the PE–cinnamycin complex, times smaller in the β-OG environment [7]: 10–100 times
- free energy of binding ΔG^0, less negative in β-OG micelles than in the aqueous phase [7]: 1 to 2.5 kcal/mol
